ChEMBL document CHEMBL1156295, “In vitro and in vivo photocytotoxicity of boron dipyrromethene derivatives for photodynamic therapy” (J Med Chem, 2010)

Tests used:
Assay type in all cases: functional, cell-based
HSC-2 [1] = assay: Phototoxicity against human HSC2 cells irradiated with 4.1 J/cm^2 broad spectrum light treated 2 hrs before irradiation measured after 24 hrs by MTT assay; conditions: HSC-2, light or radiation study
How it was run: (§1)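 HL60 at 15000 cells/well; HSC-2 and HK1 at 3000 cells/well, adhered overnight; phenol-red-free medium with 10% FBS. Compound tested at 0.001–100.0 μM from DMSO stock; controls 0.01% DMSO. After 2 h, irradiated with broad-spectrum light at 6.8 mW/cm2, or dark. After 24 h, MTT 4 h at 37 °C, formazan in DMSO, A570. Three determinations, mean ± SD.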

HSC-2 [2] = assay: Cytotoxicity against human HSC2 cells after 24 hrs by MTT assay; conditions: HSC-2, 24 h; how it was run: as §1
HL-60 [3] = assay: Cytotoxicity against human HL60 cells after 24 hrs by MTT assay; conditions: HL-60, 24 h; how it was run: as §1
[4] = Cytotoxicity against human HK1 cells after 24 hrs by MTT assay; conditions: HK-1, 24 h; how it was run: as §1
HL-60 [5] = assay: Phototoxicity against human HL60 cells irradiated with 4.1 J/cm^2 broad spectrum light treated 2 hrs before irradiation measured after 24 hrs by MTT assay; conditions: HL-60, light or radiation study; how it was run: as §1
[6] = Phototoxicity against human HK1 cells irradiated with 4.1 J/cm^2 broad spectrum light treated 2 hrs before irradiation measured after 24 hrs by MTT assay; conditions: HK-1, light or radiation study; how it was run: as §1

With `CC1=C(/C=C/C(=O)O)C(C)=[N+]2C1=Cc1c(C)cc(C)n1[B-]2(F)F` the IC50 (HSC-2 [1]) was greater than 100 µM, the IC50 (HSC-2 [2]) was greater than 100 µM and the IC50 (HL-60 [3]) was greater than 100 µM. For the same compound, the IC50 [4] was greater than 100 µM, the IC50 (HL-60 [5]) was greater than 100 µM and the IC50 [6] was greater than 100 µM.

`COC(=O)/C=C/C1=C(C)C2=Cc3c(C)c(/C=C/C(=O)OC)c(C)n3[B-](F)(F)[N+]2=C1C` showed an IC50 (HSC-2 [1]) of 11.1 µM, an IC50 (HSC-2 [2]) greater than 100 µM and an IC50 (HL-60 [3]) greater than 100 µM. The IC50 [4] was greater than 100 µM, the IC50 (HL-60 [5]) was 5.2 µM and the IC50 [6] was 8.5 µM.

Compound `COC(=O)C1=CCCC1C1=C(C)C2=Cc3c(C)c(C4CCC=C4C(=O)OC)c(C)n3[B-](F)(F)[N+]2=C1C` (configuration not stated) has an IC50 (HL-60 [3]) greater than 100 µM, an IC50 [4] greater than 100 µM and an IC50 (HL-60 [5]) of 3.8 µM. It also gave an IC50 [6] of 4.8 µM.

`CC1=CC(C)=[N+]2C1=Cc1c(C)cc(C)n1[B-]2(F)F` gave an IC50 (HSC-2 [1]) of 8.7 µM, an IC50 (HSC-2 [2]) greater than 100 µM and an IC50 (HL-60 [3]) greater than 100 µM. The IC50 [4] was 76.8 µM, the IC50 (HL-60 [5]) was 4.4 µM and the IC50 [6] was 6.2 µM.

For `CC1=C(S(=O)(=O)O)C(C)=[N+]2C1=C(c1ccc(I)cc1)c1c(C)c(S(=O)(=O)O)c(C)n1[B-]2(F)F`, the IC50 (HSC-2 [1]) was 59.4 µM, the IC50 (HSC-2 [2]) was greater than 100 µM and the IC50 (HL-60 [3]) was greater than 100 µM. For the same compound, the IC50 [4] was greater than 100 µM, the IC50 (HL-60 [5]) was 54.3 µM and the IC50 [6] was 59 µM.

With `CC1=C(C=O)C(C)=[N+]2C1=Cc1c(C)cc(C)n1[B-]2(F)F` the IC50 (HSC-2 [1]) was greater than 100 µM, the IC50 (HSC-2 [2]) was greater than 100 µM and the IC50 (HL-60 [3]) was greater than 100 µM. For the same compound, the IC50 [4] was greater than 100 µM, the IC50 (HL-60 [5]) was greater than 100 µM and the IC50 [6] was greater than 100 µM.

With `CCCCOC(=O)/C=C/C1=C(C)C2=Cc3c(C)c(/C=C/C(=O)OCCCC)c(C)n3[B-](F)(F)[N+]2=C1C` the IC50 (HSC-2 [1]) was 37.7 µM, the IC50 (HSC-2 [2]) was greater than 100 µM and the IC50 (HL-60 [3]) was greater than 100 µM. The IC50 [4] was greater than 100 µM, the IC50 (HL-60 [5]) was 57.7 µM and the IC50 [6] was greater than 100 µM.

In the case of `CCCCOC(=O)/C=C/C1=C(C)C2=Cc3c(C)cc(C)n3[B-](F)(F)[N+]2=C1C`, the IC50 (HSC-2 [1]) is reported as 0.6 µM, the IC50 (HSC-2 [2]) is reported as greater than 100 µM and the IC50 (HL-60 [3]) is reported as greater than 100 µM. For the same compound, the IC50 [4] was 99.6 µM, the IC50 (HL-60 [5]) was 0.49 µM and the IC50 [6] was 1.1 µM.

With `CC1=C(I)C(C)=[N+]2C1=C(c1ccc(I)cc1)c1c(C)c(I)c(C)n1[B-]2(F)F` the IC50 (HSC-2 [1]) was 0.5 µM, the IC50 (HSC-2 [2]) was 10 µM and the IC50 (HL-60 [3]) was 10 µM. The IC50 [4] was 95.5 µM, the IC50 (HL-60 [5]) was 0.42 µM and the IC50 [6] was 0.69 µM.

Compound `COC(=O)/C=C/C1=C(C)C2=Cc3c(C)cc(C)n3[B-](F)(F)[N+]2=C1C` has an IC50 (HSC-2 [1]) of 5.4 µM, an IC50 (HSC-2 [2]) greater than 100 µM and an IC50 (HL-60 [3]) greater than 100 µM. The IC50 [4] was greater than 100 µM, the IC50 (HL-60 [5]) was 4.8 µM and the IC50 [6] was 5.3 µM.

With `CC1=C(I)C(C)=[N+]2C1=Cc1c(C)c(I)c(C)n1[B-]2(F)F` the IC50 (HSC-2 [1]) was 0.64 µM, the IC50 (HSC-2 [2]) was greater than 100 µM and the IC50 (HL-60 [3]) was greater than 100 µM. For the same compound, the IC50 [4] was greater than 100 µM, the IC50 (HL-60 [5]) was 0.062 µM and the IC50 [6] was 0.57 µM.

For `CC1=CC(C)=[N+]2C1=C(c1ccc(I)cc1)c1c(C)cc(C)n1[B-]2(F)F`, the IC50 (HSC-2 [1]) was 5.1 µM, the IC50 (HSC-2 [2]) was greater than 100 µM and the IC50 (HL-60 [3]) was greater than 100 µM. For the same compound, the IC50 [4] was greater than 100 µM, the IC50 (HL-60 [5]) was 2.7 µM and the IC50 [6] was 5.7 µM.

Work on `CC1=C(/C=C/S(=O)(=O)O)C(C)=[N+]2C1=Cc1c(C)cc(C)n1[B-]2(F)F` yielded an IC50 (HSC-2 [1]) greater than 100 µM, an IC50 (HSC-2 [2]) greater than 100 µM and an IC50 (HL-60 [3]) greater than 100 µM. For the same compound, the IC50 [4] was greater than 100 µM, the IC50 (HL-60 [5]) was greater than 100 µM and the IC50 [6] was greater than 100 µM.

`COC(=O)C1=CCCCC1C1=C(C)C2=Cc3c(C)cc(C)n3[B-](F)(F)[N+]2=C1C` (configuration not stated) gave an IC50 (HSC-2 [1]) of 4.1 µM, an IC50 (HSC-2 [2]) greater than 100 µM and an IC50 (HL-60 [3]) greater than 100 µM. It also gave an IC50 [4] greater than 100 µM, an IC50 (HL-60 [5]) of 4.9 µM and an IC50 [6] of 5 µM.
